Measured values as given in ChEMBL document CHEMBL4406856, “Structure based design, synthesis and in vitro antitumour activity of tiazofurin stereoisomers with nitrogen functions at the C-2' or C-3' positions” (Eur J Med Chem, 2019).
The source made the active and inactive calls. The rule behind the calls is not given here.

Experiments:
K562 [1] = test: Induction of apoptosis in human K562 cells incubated for 24 hrs by annexin V FITC and propidium iodide staining based flow cytometry relative to control; format: functional; parameters: concentration or dose not given beside the values
K562 [2] = test: Antiproliferative activity against human K562 cells assessed as reduction in cell growth incubated for 72 hrs by MTT assay; format: functional, cell-based; settings: K562, 72 h
Outline: (§1)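 Colorimetric MTT assay on human tumour lines K562 (chronic myeloid leukemia), HL-60 (promyelocytic leukemia), Jurkat (T cell leukemia), Raji (Burkitt's lymphoma), HT-29 (colorectal adenocarcinoma), HeLa (cervix adenocarcinoma) and normal lung fibroblast MRC-5; cells exposed to compounds for 72 h.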

HL-60 = test: Antiproliferative activity against human HL60 cells assessed as reduction in cell growth incubated for 72 hrs by MTT assay; format: functional, cell-based; settings: HL-60, 72 h
Outline: (§2)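 Colorimetric MTT assay on human tumour lines K562 (chronic myeloid leukemia), HL-60 (promyelocytic leukemia), Jurkat (T cell leukemia), Raji (Burkitt's lymphoma), HT-29 (colorectal adenocarcinoma), HeLa (cervix adenocarcinoma) and normal lung fibroblast MRC-5; cells exposed to compounds for 72 h. IC50 taken as concentration giving 50% growth inhibition versus untreated control.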

Jurkat = test: Antiproliferative activity against human Jurkat cells assessed as reduction in cell growth incubated for 72 hrs by MTT assay; format: functional, cell-based; outline: as §2
Raji = test: Antiproliferative activity against human Raji cells assessed as reduction in cell growth incubated for 72 hrs by MTT assay; format: functional, cell-based; outline: as §1
HT-29 = test: Antiproliferative activity against human HT-29 cells assessed as reduction in cell growth incubated for 72 hrs by MTT assay; format: functional, cell-based; settings: HT-29, 72 h; outline: as §2
HeLa = test: Antiproliferative activity against human HeLa cells assessed as reduction in cell growth incubated for 72 hrs by MTT assay; format: functional, cell-based; outline: as §2
MRC5 = test: Cytotoxicity against human MRC5 cells assessed as reduction in cell viability incubated for 72 hrs by MTT assay; format: cell-based; settings: MRC5, 72 h; outline: as §1
K562 [3] = test: Cell cycle arrest in human K562 cells assessed as accumulation in G2/M phase incubated for 72 hrs by propidium iodide staining based flow cytometry (reference value: 15.45%); format: functional
Outline: (§3)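 Exponentially growing K562 cells treated for 24 or 72 h, untreated cells as control; cells stained with propidium iodide and DNA content read by flow cytometry. Phase distribution (subG1, G0/G1, S, G2/M) taken from one-parameter histograms, subG1 scored as hypodiploid, apoptotic cells.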

K562 [4] = test: Cell cycle arrest in human K562 cells assessed as accumulation in S phase incubated for 72 hrs by propidium iodide staining based flow cytometry (reference value: 36.05%); format: functional; outline: as §3
K562 [5] = test: Cell cycle arrest in human K562 cells assessed as accumulation in G0/G1 phase incubated for 72 hrs by propidium iodide staining based flow cytometry (reference value: 45.43%); format: functional; outline: as §3
K562 [6] = test: Cell cycle arrest in human K562 cells assessed as accumulation in SubG1 phase incubated for 72 hrs by propidium iodide staining based flow cytometry (reference value: 3.07%); format: functional; outline: as §3
K562 [7] = test: Induction of apoptosis in human K562 cells incubated for 72 hrs by annexin V FITC and propidium iodide staining based flow cytometry relative to control; format: functional; parameters: concentration or dose not given beside the values
Outline: (§4)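 K562 cells treated for 72 h, stained with Annexin V-FITC/propidium iodide and analysed by flow cytometry. Apoptotic, necrotic and live fractions scored as percent of gated cells; specific apoptosis and specific necrosis calculated from these counts.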

K562 [8] = test: Induction of necrosis in human K562 cells incubated for 72 hrs by annexin V FITC and propidium iodide staining based flow cytometry relative to control; format: functional; parameters: concentration or dose not given beside the values; outline: as §4
K562 [9] = test: Induction of apoptosis in human K562 cells assessed as Bcl2 level incubated for 72 hrs by Western blot analysis (reference value: 100%); format: functional
Outline: (§5)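 K562 cells treated for 72 h; Bcl-2, BAX, caspase 3 precursor (32 kDa), caspase 3 active subunit (18 kDa) and PARP (112 and 85 kDa) measured by Western blot and expressed as % of untreated control.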

K562 [10] = test: Induction of apoptosis in human K562 cells assessed as Bax level incubated for 72 hrs by Western blot analysis (reference value: 100%); format: functional; outline: as §5
K562 [11] = test: Induction of apoptosis in human K562 cells assessed as 32 kDa Caspase 3 precursor level incubated for 72 hrs by Western blot analysis (reference value: 100%); format: functional; outline: as §5
K562 [12] = test: Induction of apoptosis in human K562 cells assessed as 18 kDa Caspase 3 active subunit level incubated for 72 hrs by Western blot analysis (reference value: 100%); format: functional; outline: as §5
K562 [13] = test: Induction of apoptosis in human K562 cells assessed as 112 kDa PARP level incubated for 72 hrs by Western blot analysis (reference value: 100%); format: functional; outline: as §5
K562 [14] = test: Induction of apoptosis in human K562 cells assessed as 85 kDa PARP level incubated for 72 hrs by Western blot analysis (reference value: 100%); format: functional; outline: as §5
K562 [15] = test: Induction of necrosis in human K562 cells incubated for 24 hrs by annexin V FITC and propidium iodide staining based flow cytometry relative to control; format: functional; parameters: concentration or dose not given beside the values
K562 [16] = test: Cell cycle arrest in human K562 cells assessed as accumulation in G2/M phase incubated for 24 hrs by propidium iodide staining based flow cytometry (reference value: 14.29%); format: functional; outline: as §3
K562 [17] = test: Cell cycle arrest in human K562 cells assessed as accumulation in S phase incubated for 24 hrs by propidium iodide staining based flow cytometry (reference value: 48.38%); format: functional; outline: as §3
K562 [18] = test: Cell cycle arrest in human K562 cells assessed as accumulation in G0/G1 phase incubated for 24 hrs by propidium iodide staining based flow cytometry (reference value: 36.28%); format: functional; outline: as §3
K562 [19] = test: Cell cycle arrest in human K562 cells assessed as accumulation in sub-G1 phase incubated for 24 hrs by propidium iodide staining based flow cytometry (reference value: 1.05%); format: functional; outline: as §3
K562 [20] = test: Cell cycle arrest in human K562 cells assessed as decrease in cell accumulation at G2/M phase incubated for 72 hrs by propidium iodide staining based flow cytometry relative to tiazofurin; format: functional; outline: as §3
K562 [21] = test: Potency index, ratio of tiazofurin IC50 to compound IC50 for cytotoxicity against human K562 cells incubated for 72 hrs by MTT assay; format: functional
K562 [22] = test: Potency index, ratio of doxorubicin IC50 to compound IC50 for cytotoxicity against human K562 cells incubated for 72 hrs by MTT assay; format: functional
[23] = Ratio of compound IC50 to tiazofurin IC50 for cytotoxicity against human MRC5 cells incubated for 72 hrs by MTT assay; format: cell-based; settings: read-out: Ratio IC50
K562 [24] = test: Induction of apoptosis in human K562 cells incubated for 72 hrs by annexin V FITC and propidium iodide staining based flow cytometry relative to tiazofurin; format: functional; outline: as §4
K562 [25] = test: Induction of apoptosis in human K562 cells assessed as reduction in cell membrane integrity at cytotoxic IC50 incubated for 72 hrs by acridine orange and ethidium bromide double staining based fluorescence microscopy; format: functional
K562 [26] = test: Genotoxicity in human K562 cells assessed as increase in DNA damage at cytotoxic IC50 incubated for 72 hrs by comet assay; format: toxicity, cell-based; settings: k562, 72 h
Outline: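 Modified alkaline comet assay: cells set in agarose on slides, electrophoresed horizontally, stained with ethidium bromide and imaged by fluorescence microscopy. 50 comets scored per sample; mean tail moment used as the DNA-damage measure.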

Structure (SMILES) | Activity (K562 [1]) | IC50 (K562 [2]) | IC50 (HT-29) | Activity (K562 [3]) | Activity (K562 [4]) | Activity (K562 [5]) | Activity (K562 [6]) | Activity (K562 [7]) | Activity (K562 [8]) | Activity (K562 [9]) | Activity (K562 [10]) | Activity (K562 [11]) | Activity (K562 [12]) | Activity (K562 [13]) | Activity (K562 [14]) | Activity (K562 [15]) | Activity (K562 [16]) | Activity (K562 [17]) | Activity (K562 [18]) | Activity (K562 [19]) | further results
[N-]=[N+]=N[C@H]1[C@H](O)[C@@H](CO)O[C@H]1c1nc(C(N)=O)cs1 | 12.47% | 6.28 µM | 2.48 µM | 13.6% | 35.15% | 37.65% | 13.59% | 12.86% | 6.24% | 35.23% | 186.25% | 3222.35% | 156.25% | 355.91% | 169.74% | 1.26% | 20.75% | 47.46% | 29.73% | 2.32% | IC50 (HL-60): 7.55 µM; IC50 (Jurkat): > 100 µM; IC50 (Raji): 40.5 µM; IC50 (HeLa): 29.9 µM; IC50 (MRC5): > 100 µM; fold change (FC) (K562 [20]): 2 - 2.4
CC(=O)N[C@H]1[C@H](O)[C@@H](CO)O[C@H]1c1nc(C(N)=O)cs1 | 10.64% | 0.0061 µM | > 100 µM | 11.66% | 36.13% | 38.86% | 13.36% | 22.85% | 7.29% | 149.59% | 141.43% | 777.09% | 59.32% | 477.15% | 534.18% | 1.23% | 17.67% | 46.93% | 33.62% | 2.11% | IC50 (HL-60): 12.9 µM; IC50 (Jurkat): > 100 µM; IC50 (Raji): 2.56 µM; IC50 (HeLa): > 100 µM; IC50 (MRC5): 3.21 µM; Ratio IC50 (K562 [21]): 309; Ratio IC50 (K562 [22]): 40; selectivity ratio at 72 h [23]: 9; fold change (FC) (K562 [20]): 2 - 2.4; fold change (FC) (K562 [24]): 2
NC(=O)c1csc([C@@H]2O[C@H](CO)[C@@H](O)[C@@H]2N)n1 | 7.07% | 1.97 µM | 23.4 µM | 10.79% | 34.2% | 37.94% | 17.08% | 23.39% | 9.82% | 414.66% | 193% | 1144.41% | 153.73% | 387.73% | 570.91% | 9.58% | 9.11% | 52.43% | 36.67% | 2.58% | IC50 (HL-60): 1.02 µM; IC50 (Jurkat): 0.04 µM; IC50 (Raji): 1.03 µM; IC50 (HeLa): 1.03 µM; IC50 (MRC5): > 100 µM; fold change (FC) (K562 [20]): 2 - 2.4; fold change (FC) (K562 [24]): 2
NC(=O)c1csc([C@@H]2O[C@H](CO)[C@@H](O)[C@H]2O)n1 [TIAZOFURIN] | -0.34% | – | – | 5.74% | 33.62% | 35.66% | 24.99% | 13.71% | 13.71% | 344.33% | 338.37% | 1302.79% | 89.69% | 299.68% | 214.99% | 3.76% | 7.55% | 53.16% | 37.08% | 2.22% | Activity (K562 [25]): Active; Activity (K562 [26]): Toxic
COc1cccc2c1C(=O)c1c(O)c3c(c(O)c1C2=O)C[C@@](O)(C(=O)CO)C[C@@H]3O[C@H]1C[C@H](N)[C@H](O)[C@H](C)O1 [DOXORUBICIN] | – | – | 0.15 µM | – | – | – | – | – | – | – | – | – | – | – | – | – | – | – | – | – | –
